The source made the active and inactive calls. The calls are words filed in the database; no cut-off is given here. Peptide text beside a SMILES is read from it.

In one assay the target is Glucagon receptor (Rattus norvegicus, UniProt P30082). The experiment in a line: IC50 value was expressed as inhibition of [125]glucagon specific binding. The method in brief: (§1)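 Incubation 10 min at 30 °C, then ice cooling and filtration on 0.45 μm cellulose acetate, gamma counting. Nonspecific binding taken with 1024 nM unlabeled peptide and subtracted. Read as % inhibition of specific binding. Triplicates, repeated twice.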

The target of assay [1] is T1, Adenylate cyclase (Rattus norvegicus) (UniProt D4A3N4+P26770+Q04400+P26769+Q03343+P40146+Q8CFM9+P21932). Briefly: Maximum stimulation of adenylate cyclase. Type of assay: protein assay.
Assay [2] addresses T1, Adenylate cyclase (Rattus norvegicus). Briefly: Adenylate cyclase stimulation; Inactive up to 100 uM. Type of assay: protein assay.
The target of assay [3] is Glucagon receptor (Rattus norvegicus) (UniProt P30082). Briefly: Relative binding by measuring competition for glucagon receptor between [125]glucagon and the compound. The method in brief: as §1
Assay [4] in a line: A dose-response plot was obtained by determining the response when the concentration of glucagon was varied while the concentration was kept same.

Sequence of Glucagon receptor (P30082 whole entry): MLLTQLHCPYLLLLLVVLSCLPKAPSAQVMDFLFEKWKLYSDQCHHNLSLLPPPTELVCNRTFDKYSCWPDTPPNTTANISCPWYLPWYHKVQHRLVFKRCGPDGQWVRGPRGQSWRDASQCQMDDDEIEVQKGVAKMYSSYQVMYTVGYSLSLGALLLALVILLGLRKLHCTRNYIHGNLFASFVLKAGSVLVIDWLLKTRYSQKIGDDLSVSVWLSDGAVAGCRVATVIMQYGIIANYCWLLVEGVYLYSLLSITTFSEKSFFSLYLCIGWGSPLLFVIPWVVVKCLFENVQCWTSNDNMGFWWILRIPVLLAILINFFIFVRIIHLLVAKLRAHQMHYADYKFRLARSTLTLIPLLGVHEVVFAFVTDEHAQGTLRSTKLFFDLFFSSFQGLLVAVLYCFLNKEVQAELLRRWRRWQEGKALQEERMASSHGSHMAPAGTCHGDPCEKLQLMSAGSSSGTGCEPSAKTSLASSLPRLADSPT
Sequence of Glucagon receptor (Rattus norvegicus) (P30082 whole entry): as above

`CSCC[C@H](NC(=O)[C@H](CC(C)C)NC(=O)[C@H](Cc1c[nH]c2ccccc12)NC(=O)[C@H](CCC(N)=O)NC(=O)[C@@H](NC(=O)[C@H](Cc1ccccc1)NC(=O)[C@H](CC(=O)O)NC(=O)[C@H](CCC(N)=O)NC(=O)[C@H](C)NC(=O)[C@H](CCCNC(=N)N)NC(=O)[C@H](CCCNC(=N)N)NC(C)=O)C(C)C)C(=O)N[C@@H](CC(N)=O)C(=O)N[C@H](C(N)=O)[C@@H](C)O`: the IC50 – broadly, the concentration that gives 50% inhibition – at Glucagon receptor turned out to be 2300 nM.
Take `CC(=O)N[C@@H]1CSSC[C@H](C(N)=O)NC(=O)[C@@H](Cc2ccc(O)cc2)NC(=O)[C@H](CCCCN)NC(=O)[C@@H](CO)NC(=O)[C@H](Cc2ccc(O)cc2)NC1=O`: in assay [1], the Max stimulation turned out to be 0%. For the same compound, the IA entry in assay [2] was “Inactive up to 100 uM”. Further, the Relative binding in assay [3] stood at 0%.
`CSCC[C@H](NC(=O)[C@H](CC(C)C)NC(=O)[C@H](Cc1c[nH]c2ccccc12)NC(=O)[C@H](CCC(N)=O)NC(=O)[C@@H](NC(=O)[C@H](Cc1ccccc1)NC(=O)[C@H](CC(=O)O)NC(=O)[C@H](CCC(N)=O)NC(=O)[C@H](C)NC(=O)[C@H](CCCN=C(N)N)NC(=O)[C@H](CCCN=C(N)N)NC(C)=O)C(C)C)C(=O)N[C@@H](CC(N)=O)C(=O)N[C@H](C(N)=O)[C@@H](C)O` yielded a Max stimulation in assay [1] of 0%. For the same compound, the IA entry in assay [2] was “Inactive up to 100 uM”. The compound also registered a Relative binding in assay [3] of 0.065%.
In assay [1], `CC(=O)N[C@@H](CS)C(=O)N[C@@H](Cc1ccc(O)cc1)C(=O)N[C@@H](CO)C(=O)N[C@@H](CCCCN)C(=O)N[C@@H](Cc1ccc(O)cc1)C(=O)N[C@@H](CS)C(N)=O` (Ac-CYSKYC-NH2) gave a Max stimulation of 0%. For the same compound, the IA entry in assay [2] was “Inactive up to 100 uM”. The compound also returned a Relative binding in assay [3] of 0%.
As to `CC(=O)N[C@@H](Cc1ccccc1)C(=O)N[C@@H](CS)C(=O)N[C@@H](CO)C(=O)N[C@@H](CC(=O)O)C(=O)N[C@@H](Cc1ccc(O)cc1)C(=O)N[C@@H](CS)C(=O)N[C@@H](CCCCN)C(=O)N[C@@H](Cc1ccc(O)cc1)C(=O)N[C@@H](CC(C)C)C(N)=O` (Ac-FCSDYCKYL-NH2), the Max stimulation in assay [1] turned out to be 0%. Besides, the IA result in assay [2] was “Inactive up to 100 uM”. This compound had a Relative binding in assay [3] of 30%.
Regarding `CC(=O)N[C@@H](Cc1ccccc1)C(=O)N[C@@H](CS)C(=O)N[C@@H](CO)C(=O)N[C@@H](CC(=O)O)C(=O)N[C@@H](Cc1ccc(O)cc1)C(=O)N[C@@H](CO)C(=O)N[C@@H](CS)C(=O)N[C@@H](Cc1ccc(O)cc1)C(=O)N[C@@H](CC(C)C)C(N)=O` (Ac-FCSDYSCYL-NH2), the Max stimulation in assay [1] came out at 0%. Further, the IA entry in assay [2] is “Inactive up to 100 uM”. Also, the Relative binding in assay [3] is 24%.
In the same order, the values of `CC(=O)N[C@@H](Cc1ccccc1)C(=O)N[C@@H](CS)C(=O)N[C@@H](CO)C(=O)N[C@@H](CC(=O)O)C(=O)N[C@@H](Cc1ccc(O)cc1)C(=O)N[C@@H](CO)C(=O)N[C@@H](CS)C(=O)N[C@@H](Cc1ccc(O)cc1)C(=O)N[C@@H](CC(C)C)C(=O)N[C@@H](CC(=O)O)C(N)=O` (Ac-FCSDYSCYLD-NH2) are 0%, “Inactive up to 100 uM” and 56%.
`CC(=O)N[C@@H](Cc1ccccc1)C(=O)N[C@H](C(=O)N[C@@H](CO)C(=O)N[C@@H](CS)C(=O)N[C@@H](Cc1ccc(O)cc1)C(=O)N[C@@H](CO)C(=O)N[C@@H](CCCCN)C(=O)N[C@@H](Cc1ccc(O)cc1)C(=O)N[C@@H](CS)C(=O)N[C@@H](CC(=O)O)C(N)=O)[C@@H](C)O` (Ac-FTSCYSKYCD-NH2): the Max stimulation in assay [1] was 0%. Further, in assay [2], the IA result is “Inactive up to 100 uM”. Further, the Relative binding in assay [3] came out at 32%.
For the compound `CSCC[C@H](NC(=O)[C@H](CC(C)C)NC(=O)[C@H](Cc1c[nH]c2ccccc12)NC(=O)[C@H](CCC(N)=O)NC(=O)[C@@H](NC(=O)[C@H](Cc1ccccc1)NC(=O)[C@H](CC(=O)O)NC(=O)[C@H](CCC(N)=O)NC(=O)[C@H](C)NC(=O)[C@H](CCCN=C(N)N)NC(=O)[C@H](CCCN=C(N)N)NC(=O)[C@H](CO)NC(=O)[C@H](CC(=O)O)NC(=O)[C@H](CC(C)C)NC(=O)[C@H](Cc1ccc(O)cc1)NC(=O)[C@H](CCCCN)NC(=O)[C@H](CO)NC(=O)[C@H](Cc1ccc(O)cc1)NC(=O)CCCCCc1ccccc1)C(C)C)C(=O)N[C@@H](CC(N)=O)C(=O)N[C@H](C(N)=O)[C@@H](C)O` (HELM PEPTIDE1{[O=C(CCCCCc1ccccc1)[*:2]].Y.S.K.Y.L.D.S.R.R.A.Q.D.F.V.Q.W.L.M.N.T.[am]}$$$$V2.0), in assay [4], the pA2 – broadly, the negative logarithm of the molar antagonist concentration that doubles the agonist concentration needed for the same response – amounted to 7.37.
On Glucagon receptor, `CSCC[C@H](NC(=O)[C@H](CC(C)C)NC(=O)[C@H](Cc1c[nH]c2ccccc12)NC(=O)[C@H](CCC(N)=O)NC(=O)[C@@H](NC(=O)[C@H](Cc1ccccc1)NC(=O)[C@H](CC(=O)O)NC(=O)[C@H](CCC(N)=O)NC(=O)[C@H](C)NC(=O)[C@H](CCCNC(=N)N)NC(=O)[C@H](CCCNC(=N)N)NC(=O)[C@H](CO)NC(=O)[C@H](CC(=O)O)NC(=O)[C@H](CC(C)C)NC(=O)[C@H](Cc1ccc(O)cc1)NC(=O)[C@H](CCCCN)NC(=O)[C@H](CO)NC(=O)[C@H](Cc1ccc(O)cc1)NC(=O)CCCCCc1ccccc1)C(C)C)C(=O)N[C@@H](CC(N)=O)C(=O)N[C@H](C(N)=O)[C@@H](C)O` (HELM PEPTIDE1{[O=C(CCCCCc1ccccc1)[*:2]].Y.S.K.Y.L.D.S.R.R.A.Q.D.F.V.Q.W.L.M.N.T.[am]}$$$$V2.0) had an IC50 of 131 nM.
In turn, `CSCC[C@H](NC(=O)[C@H](CC(C)C)NC(=O)[C@H](Cc1c[nH]c2ccccc12)NC(=O)[C@H](CCC(N)=O)NC(=O)[C@@H](NC(=O)[C@H](Cc1ccccc1)NC(=O)[C@H](CC(=O)O)NC(=O)[C@H](CCC(N)=O)NC(=O)[C@H](C)NC(=O)[C@H](CCCNC(=N)N)NC(=O)[C@H](CCCNC(=N)N)NC(=O)[C@H](CO)NC(=O)[C@H](CC(=O)O)NC(=O)[C@H](CC(C)C)NC(=O)[C@H](Cc1ccc(O)cc1)NC(=O)[C@H](CCCCN)NC(=O)[C@H](CO)NC(=O)[C@H](Cc1ccc(O)cc1)NC(=O)CCCc1ccccc1)C(C)C)C(=O)N[C@@H](CC(N)=O)C(=O)N[C@H](C(N)=O)[C@@H](C)O` (HELM PEPTIDE1{[O=C(CCCc1ccccc1)[*:2]].Y.S.K.Y.L.D.S.R.R.A.Q.D.F.V.Q.W.L.M.N.T.[am]}$$$$V2.0) showed an IC50 on Glucagon receptor of 21.2 nM.
With `CC(=O)N[C@@H](Cc1ccccc1)C(=O)N[C@H]1CSSC[C@@H](C(=O)N[C@@H](CCCCN)C(=O)N[C@@H](Cc2ccc(O)cc2)C(=O)N[C@@H](CC(C)C)C(N)=O)NC(=O)[C@H](Cc2ccc(O)cc2)NC(=O)[C@H](CC(=O)O)NC(=O)[C@H](CO)NC1=O` (HELM PEPTIDE1{[ac].F.C.S.D.Y.C.K.Y.L.[am]}$PEPTIDE1,PEPTIDE1,3:R3-7:R3$$$V2.0), the Max stimulation in assay [1] was found to be 0%. In addition, the IA result in assay [2] is “Inactive up to 100 uM”. This compound also had a Relative binding in assay [3] of 62%.
`CC(=O)N[C@@H](Cc1ccccc1)C(=O)N[C@H]1CSSC[C@@H](C(=O)N[C@@H](Cc2ccc(O)cc2)C(=O)N[C@@H](CC(C)C)C(=O)N[C@@H](CC(=O)O)C(N)=O)NC(=O)[C@H](CO)NC(=O)[C@H](Cc2ccc(O)cc2)NC(=O)[C@H](CC(=O)O)NC(=O)[C@H](CO)NC1=O` (HELM PEPTIDE1{[ac].F.C.S.D.Y.S.C.Y.L.D.[am]}$PEPTIDE1,PEPTIDE1,3:R3-8:R3$$$V2.0) registered a Max stimulation in assay [1] of 0%. Moreover, the IA entry in assay [2] was “Inactive up to 100 uM”. In assay [3], this compound gave a Relative binding of 30%.
The matching figures for `CC(=O)N[C@@H](Cc1ccccc1)C(=O)N[C@H]1CSSC[C@@H](C(=O)N[C@@H](Cc2ccc(O)cc2)C(=O)N[C@@H](CC(C)C)C(N)=O)NC(=O)[C@H](CO)NC(=O)[C@H](Cc2ccc(O)cc2)NC(=O)[C@H](CC(=O)O)NC(=O)[C@H](CO)NC1=O` (HELM PEPTIDE1{[ac].F.C.S.D.Y.S.C.Y.L.[am]}$PEPTIDE1,PEPTIDE1,3:R3-8:R3$$$V2.0): 0%, “Inactive up to 100 uM” and 24%.
`CC(=O)N[C@@H](Cc1ccccc1)C(=O)N[C@H](C(=O)N[C@@H](CO)C(=O)N[C@H]1CSSC[C@@H](C(=O)N[C@@H](CC(=O)O)C(N)=O)NC(=O)[C@H](Cc2ccc(O)cc2)NC(=O)[C@H](CCCCN)NC(=O)[C@H](CO)NC(=O)[C@H](Cc2ccc(O)cc2)NC1=O)[C@@H](C)O` (HELM PEPTIDE1{[ac].F.T.S.C.Y.S.K.Y.C.D.[am]}$PEPTIDE1,PEPTIDE1,5:R3-10:R3$$$V2.0): the Max stimulation in assay [1] came to 0%. In addition, in assay [2], the IA result is “Inactive up to 100 uM”. This compound also displayed a Relative binding in assay [3] of 43%.
With `CSCC[C@H](NC(=O)[C@H](CC(C)C)NC(=O)[C@H](Cc1c[nH]c2ccccc12)NC(=O)[C@H](CCC(N)=O)NC(=O)[C@@H](NC(=O)[C@H](Cc1ccccc1)NC(=O)[C@H](CC(=O)O)NC(=O)[C@H](CCC(N)=O)NC(=O)[C@H](C)NC(=O)[C@H](CCCNC(=N)N)NC(=O)[C@H](CCCNC(=N)N)NC(=O)[C@H](CO)NC(=O)[C@H](CC(=O)O)NC(=O)[C@H](CC(C)C)NC(=O)[C@H](Cc1ccc2ccccc2c1)NC(=O)[C@H](CCCCN)NC(=O)[C@H](CO)NC(=O)[C@H](Cc1ccc2ccccc2c1)NC(C)=O)C(C)C)C(=O)N[C@@H](CC(N)=O)C(=O)N[C@H](C(N)=O)[C@@H](C)O` (HELM PEPTIDE1{[ac].[O=C([C@H](Cc1ccc2ccccc2c1)N[*:1])[*:2]].S.K.[O=C([C@H](Cc1ccc2ccccc2c1)N[*:1])[*:2]].L.D.S.R.R.A.Q.D.F.V.Q.W.L.M.N.T.[am]}$$$$V2.0), the IC50 at Glucagon receptor turned out to be 800 nM.
At Glucagon receptor, Ac-YSKYLDSRRAQDFVQWLMNT-NH2 had a half-inhibitory concentration (IC50) of 60 nM.

The values are drawn from ChEMBL document CHEMBL1134405 (J Med Chem, 2001).
